Publication PMC4618637 (Pharmacology Research & Perspectives, 2015)
Like-named read-outs stand apart in the source and are kept apart here. Values belong to the compound of their own block, whether it stands above or below them.

Tests used:
[1] = format: in vivo, rat; conditions: for Effect of β-glucuronidase treatment on blood concentrations: rat blood, data not shown
How it was run: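 Male Sprague Dawley rats (7 weeks, 274.2–317.7 g) were fasted 16 h and had jugular vein catheters placed 2 days earlier. Single oral TU-100 drug substance was given at 0.3 g/kg with 2.4 g/kg maltose (n = 5), or 0.9 g/kg with 7.2 g/kg maltose for 6G/6S. Plasma was taken at 0.083–24 h and analysed by LC-MS/MS after acetonitrile/methanol precipitation with internal standard. Cmax observed; AUC0–last; t1/2 = ln2/ke.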

[2] = Recovery of TU-100 ingredients in small intestinal luminal contents; format: in vivo, rat; conditions: for Effect of β-glucuronidase treatment on luminal amounts: rat small intestinal contents
How it was run: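 Fasted male Sprague Dawley rats (n = 3 per time) were killed 0.083–4 h after oral TU-100 with maltose. The small intestine was ligated into quarters (sites 1–4, oral to anal), and contents were collected with cold water to 10 mL and stored at −80°C. Aliquots, with or without β-glucuronidase (final 0.1 U/μL, pH 6.0, 37°C), were mixed with HBSS/30% acetonitrile and internal standard, then analysed by LC-MS/MS. Amount per site was expressed as % of dosed ingredient; mean ± SD.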

[3] = format: in vivo; conditions: human ileal effluent 4 h after 5 g TU-100 oral
How it was run: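 Subjects were 10 ileostomy patients (2 male, 8 female), with stoma made at least 2 weeks prior and normal small intestine by enteroscopy. Those given kampo medicine within 4 weeks were excluded. A new bag was fitted, then 5 g TU-100 drug product (0.42 g drug substance) was taken, followed by an unrestricted breakfast. Effluent was collected at 4 h and frozen at −80°C. Liquid–liquid extraction used pH 5.0 ammonium acetate/PEG, methanol and internal standard, with or without β-glucuronidase (final 0.1 U/μL, 37°C), before LC-MS/MS. Results were expressed as % of ingested amount.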

[4] = Portal blood pharmacokinetics of TU-100 ingredients after single oral TU-100; format: in vivo, rat
How it was run: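 Purchased male Sprague Dawley rats with hepatic portal vein catheters were fasted 16 h. They received oral TU-100 drug substance at 0.3 g/kg plus 2.4 g/kg maltose (n = 5). Portal plasma was sampled at 0.083, 0.25, 0.5, 1, 2, 4, 8 and 24 h and stored at −80°C. Samples were protein-precipitated with internal standard, optionally treated with β-glucuronidase (final 0.1 U/μL, pH 6.0, 37°C), then run on LC-MS/MS. Cmax and tmax were observed; AUC0–last was taken to the last detected time; values mean ± SD.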

[5] = isotope-labeled 6S administered orally; ref Asami et al. [2010]; cited from earlier work
[6] = all sites, all rats, all time points, data not shown
[7] = male, Sprague Dawley, rat, plasma from peripheral blood, po, 0.9 g/kg
[8] = male, Sprague Dawley, rat, plasma from portal blood, po, 0.3 g/kg
[9] = site 3 and 4, at 30 min and 1 h (Fig. 2)
[10] = site 4, at 2 h and 4 h (Fig. 2)
[11] = male, Sprague Dawley, rat, plasma from peripheral blood, po, 0.3 g/kg
[12] = rat peripheral blood, oral TU-100 0.3 g/kg, untreated, mean ± SD, n = 5

SMILES: C/C=C/C=C/C=C/CC/C=C/C(=O)NCC(C)(C)O [HBS, hydroxy-β-sanshool]
Effect of β-glucuronidase treatment on blood concentrations [1]: no effect
Level in luminal contents as % of the ingested amount [2, 6]: < 1%
Level in small intestinal luminal contents [2, 6]: below 10 μg/site
% of ingested TU-100, Median ([3]; β-glucuronidase treatment −): B.L.Q

SMILES: CC(C)=CCC[C@](C)(O[C@@H]1O[C@H](CO)[C@@H](O)[C@H](O)[C@H]1O)[C@H]1CC[C@]2(C)[C@@H]1[C@H](O)C[C@@H]1[C@@]3(C)CC[C@H](O)C(C)(C)[C@@H]3[C@@H](O[C@@H]3O[C@H](CO)[C@@H](O)[C@H](O)[C@H]3O)C[C@]12C [Rg1, ginsenoside Rg1]
Blood concentrations ([1]; rat blood after oral TU-100): too low to obtain reliable data
Effect of β-glucuronidase treatment on luminal amounts [2]: did not have a significant effect
Level in luminal contents as % of the ingested amount [2, 9]: around 10%
Level in luminal contents as % of the ingested amount [2, 10]: ~30%
% of ingested TU-100, Max ([3]; β-glucuronidase treatment −): 114.0%
% of ingested TU-100, Median ([3]; β-glucuronidase treatment −): 91.5%

SMILES: CC(C)=CCC[C@](C)(O[C@@H]1O[C@H](CO[C@@H]2O[C@H](CO)[C@@H](O)[C@H](O)[C@H]2O)[C@@H](O)[C@H](O)[C@H]1O)[C@H]1CC[C@]2(C)[C@@H]1[C@H](O)C[C@@H]1[C@@]3(C)CC[C@H](O[C@@H]4O[C@H](CO)[C@@H](O)[C@H](O)[C@H]4O[C@@H]4O[C@H](CO)[C@@H](O)[C@H](O)[C@H]4O)C(C)(C)[C@@H]3CC[C@]12C [Rb1, ginsenoside Rb1]
Tmax ([1]; male, Sprague Dawley, rat, plasma (peripheral and portal blood), oral, 0.3 g/kg): ~4 h
AUC [1, 11]: 34.3 ± 12 ng·h/mL
AUC(0-t) [1, 11]: 34.3 ± 12 ng·h/mL
Cmax [1, 11]: 2.12 ± 0.759 ng/mL
Tmax [1, 11]: 4.8 ± 1.79 h
Effect of β-glucuronidase treatment on blood concentrations [1]: no effect
AUC [4, 8]: 28.7 ± 6.29 ng·h/mL
AUC(0-t) [4, 8]: 28.7 ± 6.29 ng·h/mL
Cmax [4, 8]: 2.1 ± 1.13 ng/mL
Tmax [4, 8]: 6 ± 2.31 h
Effect of β-glucuronidase treatment on luminal amounts [2]: did not have a significant effect
Level in luminal contents as % of the ingested amount [2, 9]: around 10%
Level in luminal contents as % of the ingested amount [2, 10]: ~50%
% of ingested TU-100, Max ([3]; β-glucuronidase treatment −): 77.5%
% of ingested TU-100, Median ([3]; β-glucuronidase treatment −): 59.1%

SMILES: C/C=C/C=C/C=C\CC/C=C/C(=O)NCC(C)(C)O [HAS, hydroxy-α-sanshool]
Effect of β-glucuronidase treatment on blood concentrations [1]: no effect
AUCall [1, 12]: 951 ± 264 ng·h/mL
AUClast [1, 12]: 951 ± 264 ng·h/mL
Cmax [1, 12]: 778 ± 276 ng/mL
Tmax [1, 12]: 0.283 ± 0.209 h
t1/2 [1, 12]: 3.01 ± 2.90 h
Time for blood concentration to reach almost 0 ([1]; rat portal and peripheral blood): ≤ 5 h
Level in luminal contents as % of the ingested amount [2, 6]: < 1%
Level in small intestinal luminal contents [2, 6]: below 10 μg/site
% of ingested TU-100, Max ([3]; β-glucuronidase treatment −): 0.4%
% of ingested TU-100, Median ([3]; β-glucuronidase treatment −): B.L.Q

SMILES: C/C=C/C=C/C=C\CC/C=C/C=C/C(=O)NCC(C)C [GS, γ-sanshool]
% of ingested TU-100, Max ([3]; β-glucuronidase treatment −): 68.1%
% of ingested TU-100, Median ([3]; β-glucuronidase treatment −): 4.1%

Further lines, with some results ahead:

AUC [1, 7]: 0.974 ± 0.839 ng·h/mL
AUC(0-t) [1, 7]: 0.974 ± 0.839 ng·h/mL
Cmax [1, 7]: 0.676 ± 0.479 ng/mL
Tmax [1, 7]: 0.466 ± 0.857 h
AUC [4, 8]: 59.7 ± 40.4 ng·h/mL
AUC(0-t) [4, 8]: 59.7 ± 40.4 ng·h/mL
Cmax [4, 8]: 38.3 ± 31.8 ng/mL
Tmax [4, 8]: 1.31 ± 1.8 h
half-life [4, 8]: 1.79 h
Peak concentration of 6G and its conjugates relative to that of HAS ([4]; rat portal blood): about one-fifth
6G in luminal contents as % of the ingested amount ([2]; all sites, at 30 min (Fig. 3)): below 2%
Unconjugated 6G in luminal contents as % of the ingested amount ([2]; sites 3 and/or 4, after 1 h (Fig. 3)): 2–3%
% of ingested TU-100, Median ([3]; β-glucuronidase treatment −): B.L.Q
SMILES: CCCCC[C@H](O)CC(=O)CCc1ccc(O)c(OC)c1 [6G, [6]-gingerol]

Portal blood levels of 6S and its conjugates relative to 6G/6G conjugates ([4]; rat portal blood): approximately one tenth
Concentrations of 6S and its conjugates in the portal blood ([4]; rat portal blood after oral TU-100): below 20 ng/mL
Presence of 6S and its conjugates in luminal contents ([2]; all sites, all rats, all time points (Fig. 3)): virtually absent
% of ingested TU-100, Max ([3]; β-glucuronidase treatment +): 0.8%
% of ingested TU-100, Median ([3]; β-glucuronidase treatment +): 0.4%
% of ingested TU-100, Median ([3]; β-glucuronidase treatment −): B.L.Q
SMILES: CCCCC/C=C/C(=O)CCc1ccc(O)c(OC)c1 [6S, [6]-shogaol]
Isotope labels recovered in the urine [5]: about 90%

% of ingested TU-100, Max ([3]; β-glucuronidase treatment +): 9.1%
% of ingested TU-100, Median ([3]; β-glucuronidase treatment +): 4.3%
% of ingested TU-100, Median ([3]; β-glucuronidase treatment −): B.L.Q
SMILES: CCCCCCCCC[C@H](O)CC(=O)CCc1ccc(O)c(OC)c1 [10G, [10]-gingerol]

% of ingested TU-100, Max ([3]; β-glucuronidase treatment +): 3.5%
% of ingested TU-100, Median ([3]; β-glucuronidase treatment +): 0.8%
% of ingested TU-100, Median ([3]; β-glucuronidase treatment −): B.L.Q
SMILES: CCCCCCCCC/C=C/C(=O)CCc1ccc(O)c(OC)c1 [10S, [10]-shogaol]
